This note sets out measurements from ChEMBL document CHEMBL4270541, “Synthesis and antimicrobial evaluation of amino sugar-based naphthoquinones and isoquinoline-5,8-diones and their halogenated compounds” (Eur J Med Chem, 2018).

Data set [1] deals with Staphylococcus aureus. Briefly: Bactericidal activity against methicillin-resistant Staphylococcus aureus BMB9393 at 256 ug/ml incubated for 24 hrs followed by transfer of microbial suspension to agar plates and measured after 24 hrs post transfer by resazurin dye-based colorimetric analysis. Type of data set: functional, organism-based. In short, it runs like this: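 From MIC wells with no visible growth, 10 µL is transferred to agar plates and incubated 24 h at 37°C. MBC is the minimum concentration inhibiting 99.9% of growth. […] Triplicate.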

Data set [2] relates to Pseudomonas aeruginosa. In words: Bactericidal activity against Pseudomonas aeruginosa INCQS 00099 ATCC 27853 incubated for 24 hrs followed by transfer of microbial suspension to agar plates and measured after 24 hrs post transfer by resazurin dye-based colorimetric analysis. Type of data set: functional. The settings on record: INCQS 00099 ATCC 27853, 24 h, read-out: MBC99.9. In short, it runs like this:
(§1)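 For MBC, 10 µL from each clear MIC well was plated on agar and incubated 24 h at 37°C. MBC is the minimum concentration inhibiting 99.9% of growth. […] Triplicate.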
(In general: Alamar Blue is a resazurin reagent that responds to reducing activity.)

The subject of data set [3] is Staphylococcus epidermidis. Briefly: Antimicrobial activity against Staphylococcus epidermidis INCQS 00016 ATCC 12228 assessed as zone of inhibition at 5 mg/ml after 18 to 24 hrs by disc diffusion method. Conditions: ATCC 12228 INCQS 00016, read-out: IZ. Type of data set: functional.
The subject of another data set is Klebsiella pneumoniae. In words: Antimicrobial activity against Klebsiella pneumoniae INCQS 00083 ATCC 4352 assessed as zone of inhibition at 5 mg/ml after 18 to 24 hrs by disc diffusion method. The data set is classed as functional. Conditions: read-out: IZ. In general terms: In agar diffusion tests the substance spreads into inoculated agar from a disc or well.

Data set [4] relates to Escherichia coli. In words: Ratio of MBC99.9 to MIC for Escherichia coli INCQS 00033 ATCC 25922. Type of data set: functional, ATCC 25922 INCQS 00033. In short, it runs like this:
(§2)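 MBC/MIC ratio from the 24 h, 37°C microdilution MIC and the agar-plating MBC (99.9% growth inhibition). A ratio ≤2 was classed as bactericidal and ≥4 as bacteriostatic.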

Data set [5] concerns Staphylococcus simulans. Briefly: Antimicrobial activity against Staphylococcus simulans INCQS 00254 ATCC 27851 assessed as zone of inhibition at 5 mg/ml after 18 to 24 hrs by disc diffusion method. Type of data set: functional. Conditions: read-out: IZ.
For data set [6], the system named is Staphylococcus aureus. Briefly: Bactericidal activity against Staphylococcus aureus INCQS 00015 ATCC 25923 at 256 ug/ml incubated for 24 hrs followed by transfer of microbial suspension to agar plates and measured after 24 hrs post transfer by resazurin dye-based colorimetric analysis. The data set is classed as functional, organism-based. The essentials:
as §1

Data set [7] concerns Staphylococcus simulans. In words: Bactericidal activity against Staphylococcus simulans INCQS 00254 ATCC 27851 at 256 ug/ml incubated for 24 hrs followed by transfer of microbial suspension to agar plates and measured after 24 hrs post transfer by resazurin dye-based colorimetric analysis. Type of data set: functional, organism-based. In short, it runs like this:
as §1

Data set [8] deals with Staphylococcus aureus. Briefly: Antimicrobial activity against Staphylococcus aureus INCQS 00015 ATCC 25923 at 256 ug/ml after 24 hrs by microdilution assay. The data set is classed as functional, organism-based. (In general: Broth dilution looks for growth in wells or tubes with falling amounts of substance.)
The subject of data set [9] is Pseudomonas aeruginosa. In words: Antimicrobial activity against Pseudomonas aeruginosa INCQS 00099 ATCC 27853 after 24 hrs by microdilution assay. The data set is classed as functional. Conditions: INCQS 00099 ATCC 27853, 24 h.
For data set [10], the system named is Pseudomonas aeruginosa. Briefly: Ratio of MBC99.9 to MIC for Pseudomonas aeruginosa INCQS 00099 ATCC 27853. The data set is classed as functional. The essentials:
as §2

Data set [11] relates to Staphylococcus aureus. In words: Antimicrobial activity against methicillin-resistant Staphylococcus aureus BMB9393 assessed as zone of inhibition at 5 mg/ml after 18 to 24 hrs by disc diffusion method. The data set is classed as functional. Conditions: read-out: IZ.
Data set [12] relates to Pseudomonas aeruginosa. Briefly: Antimicrobial activity against Pseudomonas aeruginosa INCQS 00099 ATCC 27853 assessed as zone of inhibition at 5 mg/ml after 18 to 24 hrs by disc diffusion method. The data set is classed as functional. Conditions: read-out: IZ.
Data set [13] relates to Escherichia coli. In words: Antimicrobial activity against Escherichia coli INCQS 00033 ATCC 25922 assessed as zone of inhibition at 5 mg/ml after 18 to 24 hrs by disc diffusion method. Type of data set: functional. The settings on record: ATCC 25922 INCQS 00033, read-out: IZ.
Data set [14] deals with Staphylococcus simulans. In words: Antimicrobial activity against Staphylococcus simulans INCQS 00254 ATCC 27851 at 256 ug/ml after 24 hrs by microdilution assay. Type of data set: functional, organism-based.
The test system of data set [15] is Staphylococcus aureus. In words: Antimicrobial activity against Staphylococcus aureus INCQS 00015 ATCC 25923 assessed as zone of inhibition at 5 mg/ml after 18 to 24 hrs by disc diffusion method. The data set is classed as functional. Conditions: read-out: IZ.
For data set [16], the system named is Staphylococcus aureus. Briefly: Antimicrobial activity against methicillin-resistant Staphylococcus aureus BMB9393 at 256 ug/ml after 24 hrs by microdilution assay. Type of data set: functional, organism-based.
For data set [17], the system named is Escherichia coli. Briefly: Bactericidal activity against Escherichia coli INCQS 00033 ATCC 25922 incubated for 24 hrs followed by transfer of microbial suspension to agar plates and measured after 24 hrs post transfer by resazurin dye-based colorimetric analysis. Conditions: ATCC 25922 INCQS 00033, 24 h, read-out: MBC99.9. The data set is classed as functional. In short, it runs like this:
as §1

Data set [18] deals with Escherichia coli. In words: Antimicrobial activity against Escherichia coli INCQS 00033 ATCC 25922 after 24 hrs by microdilution assay. Type of data set: functional. Conditions: ATCC 25922 INCQS 00033, 24 h.
The subject of a further data set is Enterococcus faecalis. Briefly: Antimicrobial activity against Enterococcus faecalis INCQS 00234 ATCC 29212 assessed as zone of inhibition at 5 mg/ml after 18 to 24 hrs by disc diffusion method. Type of data set: functional. Conditions: ATCC 29212 INCQS 00234, read-out: IZ.
Data set [19] is described as follows: Hemolytic activity against human erythrocytes assessed as hemolysis at 200 ug/ml after 3 hrs by spectrophotometric analysis relative to control. The data set is classed as ADME, cell-based, Erythrocyte. Conditions: read-out: Activity. In short, it runs like this: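 Erythrocytes collected in citrate tubes, washed three times with PBS pH 7.4 by centrifugation and resuspended in PBS. Incubated with compounds at 200 µg/mL for 3 h at 37°C. Released hemoglobin was read in the supernatant at 545 nm against 1% Triton X-100 (complete lysis) and 1% DMSO (negative control). Below 10% hemolysis was taken as hemocompatible. Three independent experiments.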

The test system of a further data set is Proteus mirabilis. In words: Antimicrobial activity against Proteus mirabilis INCQS 00095 ATCC 15290 assessed as zone of inhibition at 5 mg/ml after 18 to 24 hrs by disc diffusion method. The settings on record: read-out: IZ. The data set is classed as functional.
Data set [20] deals with Staphylococcus epidermidis. Briefly: Bactericidal activity against Staphylococcus epidermidis INCQS 00016 ATCC 12228 at 256 ug/ml incubated for 24 hrs followed by transfer of microbial suspension to agar plates and measured after 24 hrs post transfer by resazurin dye-based colorimetric analysis. Conditions: ATCC 12228 INCQS 00016. Type of data set: functional, organism-based. The essentials: as §1

Data set [21] has as its system Staphylococcus epidermidis. Briefly: Antimicrobial activity against Staphylococcus epidermidis INCQS 00016 ATCC 12228 at 256 ug/ml after 24 hrs by microdilution assay. The data set is classed as functional, organism-based. Conditions: ATCC 12228 INCQS 00016.

Converted amounts (≈) assume the structure as drawn. The source made the active and inactive calls. The rule behind the calls is not given here. Where only a bound is given, the exact number is not on record here.

The MIC is the least concentration at which growth counts as inhibited. A lower MIC goes with inhibition by little substance. Take `CC1(C)O[C@H]2O[C@H](CNC3=C(Br)C(=O)c4ccccc4C3=O)[C@H](O)[C@H]2O1`: the outcome in the data set with Staphylococcus aureus [1], with Staphylococcus aureus [6], with Staphylococcus simulans [7], in the data set on Staphylococcus aureus [8], in the data set with Staphylococcus simulans [14] and in the data set with Staphylococcus aureus [16] was inactive. Further, the result in data set [20] and in [21] was inactive. Further, the MBC with Pseudomonas aeruginosa [2] and in the data set on Escherichia coli [17] was 16 µg/mL (≈ 37.7 µM) in each case. The zone of inhibition at 5000 µg/mL in data set [3] was found to be 10 mm; with Klebsiella pneumoniae it was 0 mm; with Staphylococcus simulans [5], 9 mm; in the data set with Staphylococcus aureus [11], 0 mm; with Pseudomonas aeruginosa [12], 16 mm; with Escherichia coli [13] it was 12 mm. The zone of inhibition at 5000 µg/mL in the data set with Staphylococcus aureus [15] turned out to be 8 mm; in the data set with Enterococcus faecalis, 0 mm; in the data set on Proteus mirabilis, 0 mm. The Ratio in the data set with Escherichia coli [4] and in the data set with Pseudomonas aeruginosa [10] was 1 throughout. For the same molecule, the MIC with Pseudomonas aeruginosa [9] and in the data set on Escherichia coli [18] was 16 µg/mL (≈ 37.7 µM) throughout. Also, in [19], the hemolysis at 3 h, 200 ug/ml was below 10%.

For the molecule `CC1(C)O[C@H]2O[C@H](CNC3=C(Cl)C(=O)c4ccccc4C3=O)[C@H](O)[C@H]2O1`, the outcome in the data set with Staphylococcus aureus [1], with Staphylococcus aureus [6], in the data set with Staphylococcus simulans [7], in the data set on Staphylococcus aureus [8], in the data set with Staphylococcus simulans [14] and with Staphylococcus aureus [16] was inactive. Besides, the outcome in data set [20] and in [21] was inactive. For the same molecule, the MBC is 8 µg/mL (≈ 21.1 µM) with Pseudomonas aeruginosa [2] and 4 µg/mL (≈ 10.5 µM) in the data set with Escherichia coli [17]. For the same molecule, the zone of inhibition at 5000 µg/mL in data set [3] stood at 15 mm; in the data set on Klebsiella pneumoniae, 0 mm; with Staphylococcus simulans [5], 13 mm; with Staphylococcus aureus [11], 0 mm; in the data set on Pseudomonas aeruginosa [12], 21 mm; with Escherichia coli [13], 17 mm. Moreover, the zone of inhibition at 5000 µg/mL with Staphylococcus aureus [15] is 14 mm; in the data set on Enterococcus faecalis it was 0 mm; in the data set with Proteus mirabilis, 0 mm. Also, the Ratio in the data set with Escherichia coli [4] and in the data set with Pseudomonas aeruginosa [10] was 1 in each case. The values for the minimum inhibitory concentration (MIC) in the data set on Pseudomonas aeruginosa [9] and in the data set with Escherichia coli [18] were 8 µg/mL (≈ 21.1 µM) and 4 µg/mL (≈ 10.5 µM), respectively. In data set [19], the hemolysis at 3 h, 200 ug/ml was 10.1 to 14.4%.
